In brackets after ≈: the same amount, converted by molar mass. Activity calls are given as the source filed them. No cut-off for these calls is given here.
Tests used:
[1] = Tmax in Swiss mouse at 50 mg/kg, po by LC-MS/MS analysis; format: ADME, organism-based; conditions: in vivo
[2] = test system: Mus musculus; experiment: Increase in iNOS mRNA expression level in Balb/c mouse splenocytes infected with Leishmania donovani amastigote forms at 25 mg/kg, ip for 5 consecutive days measured on day 7 post last treatment by RT-PCR assay relative to control; format: functional
Method in brief: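 Infected BALB/c mice dosed for 5 consecutive days (test compound i.p. in 8% DMSO, miltefosine oral), n = 5 per group; splenocytes taken day 4 and day 7 post-treatment. Total RNA extracted and iNOS mRNA quantified by real-time PCR, normalized to mouse β-actin, expressed as fold change over uninfected controls.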

[3] = test system: Leishmania donovani; experiment: Antileishmanial activity against Leishmania donovani MHOM/IN/80/DD8 amastigote forms harboring luciferase gene infected in mouse J774 cells at 50 uM after 72 hrs by Steady-Glo reagent based luminescence assay relative to control; format: functional; conditions: MHOM/IN/80/DD8, J774, 72 h, read-out: GI
Method in brief: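 Stationary-phase luciferase-expressing Dd8 promastigotes infected into J774 macrophages (4×10^4/mL seeded, 24 h, 37 °C, 5% CO2) at 1:8 macrophage:parasite for 24 h. Non-internalised parasites washed off. Compounds added at 50 and 25 µM in RPMI/10% FBS for 72 h. Lysis with Steady-Glo luciferin reagent plus PBS, luminescence read. Inhibition relative to untreated infected controls.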

[4] = test system: Leishmania donovani; experiment: Induction of apoptosis in Leishmania donovani MHOM/IN/80/DD8 promastigote forms assessed as late apoptotic cells at 50 uM after 48 hrs by Annexin V-FITC/propidium iodide staining based flow cytometry (reference value: 0.86%); format: functional
[5] = test system: Leishmania donovani; experiment: Induction of apoptosis in Leishmania donovani MHOM/IN/80/DD8 promastigote forms assessed as cell rounding at 50 uM after 48 hrs by propidium iodide staining based fluorescent microscopic method; format: functional
[6] = test system: Mus musculus; experiment: Decrease in TGFbeta level in Balb/c mouse splenocytes infected with Leishmania donovani amastigote forms at 25 mg/kg, ip co-treated with 5 mg/kg, po miltefosine administered for 5 consecutive days measured on day 4 post last treatment by sandwich ELISA relative to control; format: functional
Method in brief: (§1)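 Splenocytes (2×10^6) from treated infected BALB/c mice taken on day 4 or 7 post-treatment. Cultured in phenol-red-free RPMI 1640 with 5 μg/mL soluble L. donovani antigen for 72 h at 37 °C, 5% CO2. Supernatant cytokines measured by sandwich ELISA against a standard curve. Mean ± SD, n = 5 mice per group, three independent experiments.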

[7] = test system: Leishmania donovani; experiment: Antileishmanial activity against Leishmania donovani amastigote forms infected in Balb/c mouse assessed as inhibition of parasitic burden in liver at 50 mg/kg, ip administered for 5 consecutive days measured up to 7 weeks post treatment by Giemsa staining based assay; format: functional, organism-based
[8] = test system: Mus musculus; experiment: Increase in iNOS-mediated NO generation in Balb/c mouse splenocytes infected with Leishmania donovani amastigote forms at 25 mg/kg, ip for 5 consecutive days measured on day 4 and 7 post last treatment followed by soluble Leishmania donovani promastigote antigen-stimulation for 72 hrs by Griess assay relative to control; format: functional
Method in brief: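 Splenocytes from treated infected BALB/c mice (5-day regimen, i.p. test compound, oral miltefosine; n = 5) isolated day 4 and day 7 post-treatment. Cultured in phenol red-free RPMI 1640 with 5 μg/mL SLA for 72 h at 37 °C, 5% CO2. Supernatant nitrite measured by Griess assay at 540 nm against a sodium nitrite standard curve.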

[9] = test system: Mus musculus; experiment: Toxicity in Balb/c mouse infected with Leishmania donovani amastigote forms assessed as changes in body weight at 12.5 to 200 mg/kg, ip co-treated with 5 to 25 mg/kg, po miltefosine for 5 consecutive days; format: organism-based; conditions: in vivo
[10] = Cytotoxicity against mouse J774 cells assessed as cell viability […] after 72 hrs by MTT assay relative to control; format: cell-based; conditions: read-out: Activity
Method in brief: (§2)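 Vero and J774 cells seeded at 1×10^5 per well for 24 h, then exposed 72 h to seven two-fold dilutions from 500 to 7.81 μM. MTT solution (5 mg/mL stock) added for 2 h at 37 °C, formazan dissolved in DMSO and read at 540 nm. CC50 derived by the Huber and Koella method.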

[11] = Metabolic stability in mouse liver S9 fractions at 1 mM after 60 mins in presence of NADPH by HPLC method; format: ADME; conditions: read-out: Stability
[12] = test system: Leishmania donovani; experiment: Induction of apoptosis in Leishmania donovani MHOM/IN/80/DD8 promastigote forms assessed as DNA fragmentation at IC50 after 48 hrs by propidium iodide staining based TUNEL assay; format: functional
Method in brief: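 DNA fragmentation detected by TUNEL under fluorescence and phase-contrast microscopy, with counts of TUNEL-positive cells; three independent experiments.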

[13] = Selectivity index, ratio of CC50 for African green monkey Vero cells to IC50 for Leishmania donovani MHOM/IN/80/DD8 amastigote forms infected in mouse J774 cells; format: toxicity, cell-based; conditions: read-out: Ratio CC50/IC50
Method in brief: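 CC50: Vero or J774 cells (1×10^5/well) exposed 72 h to seven two-fold dilutions, 500–7.81 μM; MTT 2 h at 37 °C, formazan in DMSO read at 540 nm. IC50: luciferase-expressing Dd8 amastigotes in J774 macrophages (1:8), 72 h, luminescence, four-parameter Hill fit. SI = CC50/IC50, IC50 mean of three experiments.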

[14] = Cytotoxicity against mouse J774 cells assessed as reduction in cell viability after 72 hrs by MTT assay; format: cell-based; method in brief: as §2
[15] = test system: Leishmania donovani; experiment: Antileishmanial activity against Leishmania donovani amastigote forms infected in Balb/c mouse assessed as reduction in liver weight at 12.5 to 200 mg/kg, ip administered for 5 consecutive days co-treated with 5 to 25 mg/kg, po miltefosine; format: functional, organism-based
[16] = test system: Leishmania donovani; experiment: Antileishmanial activity against Leishmania donovani MHOM/IN/80/DD8 promastigote forms harboring luciferase gene after 72 hrs by Steady-Glo reagent based luminescence assay; format: functional; conditions: MHOM/IN/80/DD8, 72 h
Method in brief: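 Exponential-phase Dd8-Luc promastigotes at 1×10^6/mL in M199 with 10% FBS, 24 °C, given 50 and 25 µM for 72 h. Vehicle 0.1% DMSO. Steady-Glo added 1:1, luminescence (RLU) read. IC50 from four-parameter Hill regression, derived only where inhibition exceeded 90%. Means of at least three independent experiments.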

[17] = test system: Leishmania donovani; experiment: Antileishmanial activity against Leishmania donovani MHOM/IN/80/DD8 amastigote forms harboring luciferase gene infected in mouse J774 cells after 72 hrs by Steady-Glo reagent based two fold dilution assay; format: functional; conditions: MHOM/IN/80/DD8, 72 h
Method in brief: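 Promastigotes or J774-resident amastigotes treated 72 h with six two-fold dilutions from 200 µM down to 6.25 µM. Luciferase RLU fitted by four-parameter Hill non-linear regression to derive the […] inhibitory concentration (MIC).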

[18] = test system: Mus musculus; experiment: Increase in IL-12 level in Balb/c mouse splenocytes infected with Leishmania donovani amastigote forms at 25 mg/kg, ip co-treated with 5 mg/kg, po miltefosine administered for 5 consecutive days measured on day 7 post last treatment by sandwich ELISA relative to control; format: functional; method in brief: as §1

COc1ccc(C2C3=C(CCC3=O)Nc3c2c(-c2c[nH]c4ccccc24)nn3-c2ccc(Cl)c(Cl)c2)cc1OC (stereo not drawn)
Tmax [1]: 1.75 h | fold change (FC) [2]: 3.3 | inhibition of growth at 50 µM [3]: 97.3% | Activity [4]: 54.2% | Activity [5]: Active | inhibition (INH) [6]: 88% | inhibition [7]: Active | fold change (FC) [8]: 4.1 | Activity [9]: Non-Toxic | viability at 72 h [10]: > 95% | remaining at 1 h, 1000 µM [11]: 45% | Activity [12]: Active | selectivity ratio [13]: 108 | CC50 at 72 h [14]: 409 µM | Activity [15]: Active | IC50 [16]: 7.19 µM | MIC [17]: 50 µM (≈ 28.6 µg/mL) | fold change (FC) [18]: 11.3
